# Measurements pooled from the literature.
# Organism: Mycobacterium tuberculosis
# Observed: microbial growth
Compound,strain,measurement,result
COc1ccc(-c2cc(C(F)(F)F)c3c(N)c(C(=O)NC(C)C4CCCCC4)sc3n2)cc1 (centres unmarked),H37RV,IC50,0.93 µM
COc1ccc(CCNc2cc(-c3ccccn3)nc3cc(Br)nn23)cc1,H37RV,MIC,23 µM
COc1ccc(-c2cc(C(F)(F)F)c3c(N)c(C(=O)N4CC5(CCOC5)C4)sc3n2)cc1,H37RV,IC50,24 µM
NCC[C@H](O)C(=O)N[C@@H]1C[C@H](N)[C@@H](O[C@H]2O[C@H](CN)[C@@H](O)[C@H](O)[C@H]2O)[C@H](O)[C@H]1O[C@H]1O[C@H](CO)[C@@H](O)[C@H](N)[C@H]1O,H37RV,MIC90,3.3 µg/mL
CC(CNc1cc(-c2ccccn2)nc2nncn12)c1ccccc1 (centres unmarked),H37RV,IC90,35 µM
COc1ccc(-c2cc(C(F)(F)F)c3c(N)c(C(=O)NCCc4ccccc4)sc3n2)cc1,H37RV,IC50,> 100 µM
N#Cc1cncc(Cn2c(=S)[nH]c3cc(CO)c(Cl)cc3c2=O)c1,H37RV,MIC90,2.7 µM
FC(F)(F)Oc1ccc(CCNc2cc(-c3ccccn3)nc3nncn23)cc1,H37RV,MIC,4 µM
O=C(O)c1cc2[nH]c(=S)n(Cc3cccnc3)c(=O)c2cc1Cl,H37RV,MIC90,> 100 µM
CO[C@H]1/C=C/O[C@@]2(C)Oc3c(C)c(O)c4c(O)c(c(/C=N/N5CCN(C)CC5)c(O)c4c3C2=O)NC(=O)/C(C)=C\C=C\[C@H](C)[C@H](O)[C@@H](C)[C@@H](O)[C@@H](C)[C@H](OC(C)=O)[C@@H]1C,,MIC50,0.01 µg/mL
O=c1c2cc(Cl)c(CO)cc2[nH]c(=S)n1Cc1cccnc1,H37RV,MIC90,3.6 µM
CCCc1ccc(CNc2cc(-c3ccccn3)nc3nncn23)cc1,H37RV,MIC,> 100 µM
O=c1c2cc(Cl)ccc2[nH]c(=S)n1Cc1cncc(-c2nnn[nH]2)c1,H37RV,MIC90,> 100 µM
COc1ccc(-c2cc(C(F)(F)F)c3c(N)c(C(=O)NC45CC6CC(CC(O)(C6)C4)C5)sc3n2)cc1,H37RV,IC50,> 100 µM
